M5 ag: human M5 muscarinic receptor agonists, primary screen, CHO-K1 cells, Fluo-8 calcium fluorescence; Muscarinic acetylcholine receptor M5 (Homo sapiens), P08912; CHO-K1 hM5 cells; 0% DMSO wells, 100% maximal acetylcholine response; activation, % at 3 µM; 0.19% of 360,000 active;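 active means activation above the run's mean over test compounds plus 3 SD, cut at about 23% in these data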;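 further: signal is peak over basal fluorescence ratio across the kinetic read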
Target sequence (P08912 whole entry, looked up): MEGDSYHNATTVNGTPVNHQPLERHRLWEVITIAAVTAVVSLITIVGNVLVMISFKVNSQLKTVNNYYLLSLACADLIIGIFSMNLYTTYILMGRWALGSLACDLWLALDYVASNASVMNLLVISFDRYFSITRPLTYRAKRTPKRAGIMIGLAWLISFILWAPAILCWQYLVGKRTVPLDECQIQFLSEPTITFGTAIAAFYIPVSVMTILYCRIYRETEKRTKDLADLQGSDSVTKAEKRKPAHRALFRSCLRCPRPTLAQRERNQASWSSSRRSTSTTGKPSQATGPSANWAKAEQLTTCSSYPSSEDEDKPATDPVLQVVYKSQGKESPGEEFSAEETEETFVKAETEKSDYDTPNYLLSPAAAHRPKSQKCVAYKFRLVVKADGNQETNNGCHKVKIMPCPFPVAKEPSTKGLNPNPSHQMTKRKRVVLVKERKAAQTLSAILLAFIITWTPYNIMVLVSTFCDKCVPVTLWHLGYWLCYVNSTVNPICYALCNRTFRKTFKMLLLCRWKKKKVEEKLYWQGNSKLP
CHRM4 PAM: human M4 muscarinic receptor positive allosteric modulators, primary screen, CHO-K1 cells, Fluo-8 calcium fluorescence. CHO-K1 hM4/Gqi5, ACh EC20; 0% = ACh EC20, 100% = maximal ACh. 0.4% of 360,000 active. Muscarinic acetylcholine receptor M4 (Homo sapiens), P08173. activation, % at 3 µM;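 active means activation above its plate's cutoff, the mean activation of sample wells plus 3 SD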
CHRM4 agonist: human M4 muscarinic receptor agonists, primary screen, CHO-K1 cells, Fluo-8 calcium fluorescence | Muscarinic acetylcholine receptor M4 (Homo sapiens), P08173 | CHO-K1 hM4/Gqi5; vehicle 0%, full acetylcholine response 100% | activation, % at 3 µM | 0.14% of 360,000 active;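 active means activation above the run mean over all test wells plus 3 SD, cut at about 32% in these data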;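 further: peak over basal fluorescence ratio per well then scaled between controls; 0% = DMSO wells and 100% = acetylcholine at EC100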
CHRM5 antagonist: human M5 muscarinic receptor antagonists, primary screen, CHO cells, Fluo-8 calcium fluorescence; CHO-hM5 cells, ACh EC80; inhibition, % at 3 µM; 0.59% of 360,000 active; AID 624040, 2012;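 active means inhibition above a per-plate cutoff, the mean of that plate's test compounds plus 3 SD, cut at about 27% in these data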;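 further: 0% = acetylcholine EC80 with DMSO and 100% = DMSO without agonist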
M4 antag: human M4 muscarinic receptor antagonists, primary screen, CHO cells, Fluo-8 calcium fluorescence; Muscarinic acetylcholine receptor M4 (Homo sapiens), P08173; CHO-hM4 cells, ACh EC80; inhibition, % at 3 µM; 0.73% of 360,000 active;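 active means inhibition above its plate's cutoff, the mean inhibition of sample wells plus 3 SD, cut at about 27% in these data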;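 further: 0% = acetylcholine EC80 with DMSO and 100% = DMSO without agonist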
CHRM5 PAM: human M5 muscarinic receptor positive allosteric modulators, primary screen, CHO-K1 cells, Fluo-8 calcium fluorescence; Muscarinic acetylcholine receptor M5 (Homo sapiens), P08912; CHO-K1 hM5, ACh EC20 PAM; 0% = ACh EC20, 100% = ACh EC100; activation, % at 3 µM; 0.3% of 360,000 active; AID 624038, 2012;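 active means activation above the run cutoff, the mean activation of all test compounds plus 3 SD, cut at about 18% in these data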
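Test system: CHO-K1 hM5 cells / Doses: single-point, 3 µM nominal / Times: Post-acetylcholine fluorescence recording 140 s / Technique: Fluo-8 calcium fluorescence / Measure: Max/basal fluorescence ratio as % of EC20–EC100 ACh window / Benchmarks: low control EC20 acetylcholine (0%), high control EC100 acetylcholine (100%) / Replicates: one well per compound, no replicates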
* = called active by the depositor. Hits are enriched below; roughly 1.9% of the tested compounds scored in any of these assays.

Screening CCN(CC)CCOCCOC(=O)C1(c2ccccc2)CCCC1 returned M5 ag -1, CHRM4 PAM -17, CHRM4 agonist 2, CHRM5 antagonist 96*, M4 antag 91* and CHRM5 PAM -19.
Cc1cccc2c1N(CCOc1ccc(C(C)(C)C)cc1)C(=O)C2=O was read as M5 ag 27*, CHRM4 PAM -11, CHRM4 agonist -3, CHRM5 antagonist 12, M4 antag 6 and CHRM5 PAM -12.
For COc1cccc(NC(=O)CSC2=C(C#N)C(c3ccco3)C3=C(CCCC3=O)N2)c1 (centres undefined) the results were M5 ag -1, CHRM4 PAM -1, CHRM4 agonist 3, CHRM5 antagonist 6, M4 antag -2 and CHRM5 PAM -9.
For COc1ccc(Cn2ccnc2)cc1Br the results were M5 ag -4, CHRM4 PAM 1, CHRM4 agonist 1, CHRM5 antagonist 8, M4 antag 29* and CHRM5 PAM 6.
Screening C=C1SC(Nc2c(C)cccc2C)=NC12CCCCC2 returned M5 ag -6, CHRM4 PAM -15, CHRM4 agonist -1, CHRM5 antagonist 22, M4 antag 29* and CHRM5 PAM -11.
`O=C(O)CC(SCC(=O)Nc1ccc(S(=O)(=O)N2CCCC2)cc1)C(=O)O` (centres undefined) gave M5 ag -6, CHRM4 PAM 7, CHRM4 agonist -1, CHRM5 antagonist -3, M4 antag -19 and CHRM5 PAM -5.
Cn1c(=O)c2cc(NC(=O)NCCc3cccs3)ccc2n1-c1ccc(C(C)(C)C)cc1 was read as M5 ag 0, CHRM4 PAM -5, CHRM4 agonist 0, CHRM5 antagonist -8, M4 antag -4 and CHRM5 PAM 3.
Screening CN(C)CCCNCCCNC(=O)/C(=N\O)c1ccccc1 returned M5 ag -5, CHRM4 PAM 33*, CHRM4 agonist 1, CHRM5 antagonist 1, M4 antag -17 and CHRM5 PAM 6.
`c1ccc2c(c1)OCC(CNCC1COc3ccccc3O1)O2` (centres undefined) gave M5 ag -1, CHRM4 PAM -1, CHRM4 agonist 1, CHRM5 antagonist 7, M4 antag 11 and CHRM5 PAM -5.
Screening c1ccc(C2[C@H]3CN(CC4CCCCC4)[C@H](c4ccccc4)C34CC2(c2ccccc2)C4)cc1 (some centres undefined) returned M5 ag -3, CHRM4 PAM -5, CHRM4 agonist 2, CHRM5 antagonist -6, M4 antag 7 and CHRM5 PAM 5.
O=C(/C=C/c1c(F)cccc1Cl)NCCCN1CCOCC1 was read as M5 ag -4, CHRM4 PAM 16*, CHRM4 agonist 1, CHRM5 antagonist 7, M4 antag 3 and CHRM5 PAM 2.
For CN(CCC#N)C(=O)c1cc2c(s1)-c1ccccc1SC2 the results were M5 ag -3, CHRM4 PAM 4, CHRM4 agonist 2, CHRM5 antagonist 7, M4 antag -6 and CHRM5 PAM -1.
Screening CCN(C(=O)CSc1nnc(NCCOC)s1)c1c(N)n(Cc2ccccc2)c(=O)[nH]c1=O returned M5 ag 2, CHRM4 PAM 1, CHRM4 agonist 1, CHRM5 antagonist 20, M4 antag 2 and CHRM5 PAM -5.
Screening C=CCn1c(SCC(=O)c2[nH]c(C)c(C(=O)OCC)c2C)nc2scc(-c3ccc(OC)cc3)c2c1=O returned M5 ag -3, CHRM4 PAM -1, CHRM4 agonist 1, CHRM5 antagonist -3, M4 antag 3 and CHRM5 PAM 1.
`CCN1C(=O)/C(=C/c2c(C)nn(C)c2C)SC1=S` gave M5 ag -5, CHRM4 PAM 30*, CHRM4 agonist 4, CHRM5 antagonist 11, M4 antag 2 and CHRM5 PAM -7.
Screening O=C(NCCCN1CCCC1)c1ccc2c(c1)N(Cc1ccc(F)cc1)C(=O)c1ccccc1S2=O (centres undefined) returned M5 ag -9, CHRM4 PAM -8, CHRM4 agonist 1, CHRM5 antagonist 8, M4 antag -1 and CHRM5 PAM -2.
`CC(=O)C1=C(O)C(=O)N(c2ccc(Br)cn2)C1c1ccc(F)cc1` (centres undefined) gave M5 ag 1, CHRM4 PAM -5, CHRM4 agonist 1, CHRM5 antagonist -1, M4 antag 7 and CHRM5 PAM -2.
O=C(O)c1nc(NCCc2ccccc2)ncc1Cl was read as M5 ag -1, CHRM4 PAM 0, CHRM4 agonist 1, CHRM5 antagonist 3, M4 antag -12 and CHRM5 PAM -1.
For CCCCCNC(=O)C(CCc1ccccc1)n1c(=O)c(-c2ccccc2)nc2ccccc21 (centres undefined) the results were M5 ag 2, CHRM4 PAM -15, CHRM4 agonist 23, CHRM5 antagonist 3, M4 antag 31* and CHRM5 PAM 2.
Screening CC(C)NC(=O)C1(C)CCCN1Cc1ccccc1C#N (centres undefined) returned M5 ag 0, CHRM4 PAM -3, CHRM4 agonist 1, CHRM5 antagonist -5, M4 antag 11 and CHRM5 PAM -1.
`Cc1cccc(/C=N/n2c(C)cc(C)c(C#N)c2=O)c1` gave M5 ag -1, CHRM4 PAM 41*, CHRM4 agonist 2, CHRM5 antagonist -1, M4 antag 26 and CHRM5 PAM 5.
For N#C/C(=C/c1ccc(-c2ccc(S(N)(=O)=O)cc2)o1)c1nc2ccccc2s1 the results were M5 ag 32*, CHRM4 PAM -8, CHRM4 agonist 19, CHRM5 antagonist 48*, M4 antag 26* and CHRM5 PAM -18.
For CC[N+](CC)(CC)CC(=O)Nc1c(C)cccc1C the results were M5 ag 30*, CHRM4 PAM -10, CHRM4 agonist 1, CHRM5 antagonist -4, M4 antag 35* and CHRM5 PAM -15.
O=C(CC1Sc2ccccc2NC1=O)NNc1cccc(Cl)c1Cl (centres undefined) was read as M5 ag 0, CHRM4 PAM 3, CHRM4 agonist 0, CHRM5 antagonist 8, M4 antag -2 and CHRM5 PAM -3.

Screening results (PubChem BioAssay)
